Measured values as given in ChEMBL document CHEMBL1125235, “Doxorubicin analogues incorporating chemically reactive substituents” (J Med Chem, 1991).

Key:
[1] = test system: MES-SA; assay: Ability to inhibit growth of doxorubicin-sensitive (MES-SA) uterine sarcoma cell line was determined in an in vitro MTT assay.; type: functional, cell-based; conditions: Homo sapiens
In short: (§1)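 Uterine sarcoma cells in Waymouth's/McCoy's 5A with 15% FCS and insulin. MES-SA seeded at 4 × 10^3, MES-SA/DOX at 6 × 10^3 per well, attached 16–24 h, then given drug-containing medium (final DMSO 0.5%) for 72 h. MTT added for 3 h at 37 °C, formazan dissolved in DMSO, OD read at 570 nm. IC50 versus untreated controls.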

[2] = test system: MES-SA; assay: Ability to inhibit growth of doxorubicin-resistant (MES-SA/DOX) uterine sarcoma cell line was determined in an in vitro MTT assay.; type: functional, cell-based; conditions: Homo sapiens; in short: as §1
[3] = test system: L1210; assay: Ability to inhibit growth of L1210 leukemic cell lines was determined in an in vitro MTT assay.; type: functional, cell-based; conditions: Mus musculus
In short: (§2)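 Murine leukemia cells in RPMI 1640 with 10% heat-inactivated FCS, 2-mercaptoethanol; exponentially growing at 10^6 cells/mL, exposed to varying drug concentrations (DMSO stock, final 0.5% DMSO; controls same) for 1 h at 37 °C, washed twice with ice-cold PBS, resuspended at 2 × 10^5/mL in drug-free medium, cultured 72 h. IC50 = concentration giving 50% growth inhibition versus untreated controls.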

[4] = test system: P388; assay: Ability to inhibit growth of P388 leukemic cell line was determined in an in vitro MTT assay.; type: functional, cell-based; conditions: Mus musculus; in short: as §2
[5] = test system: KBM-3/DOX cell line; assay: Ability to inhibit growth of human myelogenous leukemic cell line KBM-3 variant namely KBM-3/DOX, was determined in an in vitro clonogenic assay.
[6] = test system: KBM-3 cell line; assay: Ability to inhibit growth of human myelogenous leukemic cell line KBM-3 was determined in an in vitro clonogenic assay.

| Structure (SMILES) | IC50 [1] [nM] | IC50 [2] [nM] | IC50 [3] [nM] | IC50 [4] [nM] | IC50 [5] [nM] | IC50 [6] [nM] |
| --- | --- | --- | --- | --- | --- | --- |
| COc1cccc2c1C(=O)c1c(O)c3c(c(O)c1C2=O)C[C@](O)(C(=O)CO)C[C@@H]3OC1CC(NC(=O)CCl)C(O)C(C)O1 (stereo partly specified) | 400 | 2700 | 2100 | 2900 | – | – |
| COc1cccc2c1C(=O)c1c(O)c3c(c(O)c1C2=O)C[C@](O)(C(=O)CO)C[C@@H]3OC1CC(NC(=O)N(CCCl)N=O)C(O)C(C)O1 (stereo partly specified) | 800 | 7700 | 2900 | 2900 | 250 | 210 |
| COc1cccc2c1C(=O)c1c(O)c3c(c(O)c1C2=O)C[C@](O)(C(=O)CO)C[C@@H]3OC1CC(NC(=O)c2ccc(S(=O)(=O)F)cc2)C(O)C(C)O1 (stereo partly specified) | 3800 | 6900 | 6900 | 7700 | – | – |
| COc1cccc2c1C(=O)c1c(O)c3c(c(O)c1C2=O)C[C@](O)(C(=O)CO)C[C@@H]3OC1CC(NC(=O)CBr)C(O)C(C)O1 (stereo partly specified) | 200 | 800 | 2100 | 1500 | 160 | 140 |
| COc1cccc2c1C(=O)c1c(O)c3c(c(O)c1C2=O)C[C@@](O)(C(=O)CO)C[C@@H]3O[C@H]1C[C@H](N)[C@H](O)[C@H](C)O1 [DOXORUBICIN] | 40 | 4200 | 200 | 1220 | 490 | 26 |
